Measurements as given in article PMC2635340 (Neuropharmacology, 2008).
Structures can show the parent of a compound that is named as a salt.

Legend:
5-HT1AR = target: T1, 5-HT1AR (Homo sapiens, UniProt P08908); assay: ERK1/2 activation; format: cell-based
T1 sequence (P08908 1-422): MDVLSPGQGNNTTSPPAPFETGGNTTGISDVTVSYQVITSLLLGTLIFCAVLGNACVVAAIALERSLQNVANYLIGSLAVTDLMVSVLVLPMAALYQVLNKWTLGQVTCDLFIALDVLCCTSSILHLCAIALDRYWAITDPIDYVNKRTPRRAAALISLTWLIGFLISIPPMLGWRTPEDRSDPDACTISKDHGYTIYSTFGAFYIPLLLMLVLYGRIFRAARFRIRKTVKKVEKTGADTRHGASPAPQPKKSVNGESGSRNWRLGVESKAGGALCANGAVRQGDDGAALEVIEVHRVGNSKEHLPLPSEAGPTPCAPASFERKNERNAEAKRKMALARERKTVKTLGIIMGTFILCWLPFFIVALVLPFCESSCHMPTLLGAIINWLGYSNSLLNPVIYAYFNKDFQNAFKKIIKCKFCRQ
In short: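 HEK293 cells stably expressing human 5-HT1AR (clonal, selected with G418 or hygromycin) were kept in 100 μg/ml selection antibiotic and then serum-starved in serum-free DMEM for at least 24 h. Agonist (10−10–10−4 M) was applied for 5 min; selected concentrations ran 5 min–1 h. Lysates (equal protein) were resolved by 10% SDS-PAGE. Parallel blots were probed for phospho-ERK1/2 and total ERK1/2, read by ECL densitometry with background subtracted. Serum was the positive control.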

human 5-HT2A receptors = human 5-HT2A receptors (Homo sapiens, UniProt P28223); assay: Saturation isotherm radioligand binding, 5-HT2A receptor; details: membranes, geometric mean ± SD, n = 3
Sequence of human 5-HT2A receptors (P28223 whole entry): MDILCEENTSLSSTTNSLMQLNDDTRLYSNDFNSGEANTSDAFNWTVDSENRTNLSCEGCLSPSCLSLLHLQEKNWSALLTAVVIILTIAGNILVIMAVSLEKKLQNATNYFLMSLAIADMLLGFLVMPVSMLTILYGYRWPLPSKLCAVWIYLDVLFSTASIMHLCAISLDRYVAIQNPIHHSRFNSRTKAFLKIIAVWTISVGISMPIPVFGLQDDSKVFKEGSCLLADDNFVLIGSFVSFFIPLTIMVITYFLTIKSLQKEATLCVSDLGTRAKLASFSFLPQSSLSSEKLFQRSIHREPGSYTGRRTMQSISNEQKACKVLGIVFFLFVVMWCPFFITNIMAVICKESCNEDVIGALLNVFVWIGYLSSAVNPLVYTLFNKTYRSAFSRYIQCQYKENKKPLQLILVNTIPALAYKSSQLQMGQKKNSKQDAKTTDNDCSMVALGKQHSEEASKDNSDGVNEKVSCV
In short: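 HEK293 membranes (5-HT2AR alone or with 5-HT1AR) were prepared by EDTA detachment, hypotonic lysis and 35,000g centrifugation. Saturation binding used [3H]MSP (0.3–10 nM) in 50 mM Tris, pH 7.4, for 1.5 h at 25 °C, with excess mianserin defining nonspecific binding. Samples were filtered on PEI-treated GF/C filters and counted by scintillation, with protein measured by BCA. Triplicate points; Kd and Bmax were fitted from isotherms, geometric mean of three experiments.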

5-HT2AR = 5-HT2AR (Homo sapiens, UniProt P28223); assay: ERK1/2 activation; format: cell-based
Sequence of 5-HT2AR (P28223 whole entry): as above

[1] = target: 5-HT1A and 5-HT2A receptors (Homo sapiens, UniProt P28223); format: cell-based; details: 50 nM, 2 hours exposure before TCB-2 alone or TCB-2 and Xaliproden HCl
Sequence of 5-HT1A and 5-HT2A receptors (P28223 whole entry): as above

human 5-HT1A receptors = target: T2, human 5-HT1A receptors (Homo sapiens, UniProt P08908); assay: Saturation isotherm radioligand binding, 5-HT1A receptor; details: membranes, geometric mean ± SD, n = 3
T2 sequence (P08908 1-422): T1 sequence (P08908 1-422)
In short: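 HEK293 membranes (5-HT1AR alone or with 5-HT2AR) were prepared by EDTA detachment, hypotonic lysis (5 mM Tris/MgCl2, pH 7.4) and 35,000g spins. They were incubated with [3H]MPPF in 50 mM Tris, pH 7.4, at 25 °C for 1.5 h, with excess NAN-190 defining nonspecific binding. Bound ligand was collected on PEI-treated GF/C filters and counted. Triplicate points; Kd and Bmax came from saturation isotherms, three experiments.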

[2] = HEK293 cell line 5-HT1A+2AR co-expressing

SMILES: FC(F)(F)c1cccc(C2=CCN(CCc3ccc4ccccc4c3)CC2)c1 [Xaliproden HCl, Xaliproden hydrochloride]
- Time-course pattern of ERK1/2 activation (5-HT1AR; 5-HT1AR agonist, HEK293 cells): transient activation
- Minimal concentration required to obtain observed ERK activation (5-HT1AR; 5-HT1AR cells, dose-response, 5 min): 100 nM

SMILES: CN1CN(c2ccccc2)C2(CCN(CCCC(=O)c3ccc(F)cc3)CC2)C1=O [[3H] MSP, [^3H]methylspiperone]
- Bmax (human 5-HT2A receptors; [2]): 7.00 ± 1.05 pmol/mg
- Kd (human 5-HT2A receptors; [2]): 0.725 ± 0.199 nM
- Bmax (human 5-HT2A receptors; HEK293 cell line 5-HT2AR only): 4.17 ± 2.28 pmol/mg
- Kd (human 5-HT2A receptors; HEK293 cell line 5-HT2AR only): 0.246 ± 0.042 nM

SMILES: O=C(c1ccc(F)cc1)C1CCN(CCn2c(=O)[nH]c3ccccc3c2=O)CC1 [Ketanserin]
- Fraction of initial ERK activation observed (5-HT2AR; 50 nM Ketanserin present, 5-HT2AR clone): about half
- Effect on agonist-induced ERK response [1]: switched it from sustained to transient

SMILES: COc1ccccc1N1CCN(CCN(C(=O)c2ccc(F)cc2)c2ccccn2)CC1 [[3H] MPPF, 4-(2′-Methoxy)-phenyl-1-[2′-(N-2″-pyridinyl)-p-fluorobenzamido]ethyl-piperazine]
- Bmax (human 5-HT1A receptors; [2]): 8.37 ± 4.14 pmol/mg
- Kd (human 5-HT1A receptors; [2]): 0.167 ± 0.013 nM
- Bmax (human 5-HT1A receptors; HEK293 cell line 5-HT1AR only): 3.07 ± 1.67 pmol/mg
- Kd (human 5-HT1A receptors; HEK293 cell line 5-HT1AR only): 0.267 ± 0.036 nM

SMILES: CC(N)Cc1c[nH]c2ccc(O)cc12 (stereo not drawn) [α-methyl-5-HT]
- Time-course pattern of ERK activation (5-HT2AR; 10μM, HEK293-h5-HT2A): sustained ERK activation
